According to ChEMBL document CHEMBL4414574, “Structure-Based Discovery and Development of a Series of Potent and Selective Bromodomain and Extra-Terminal Protein Inhibitors” (J Med Chem, 2019):
Active and inactive are the calls of the source. The rule behind the calls is not given here.

Assays:
[1] = AUC (0 to t) in ICR mouse plasma at 50 mg/kg, po administered via gavage measured after 0.25 to 24 hrs by UPLC/MS analysis; assay type: ADME, organism-based; parameters: time lower 0.25 hr, dose 50 mg/kg, time upper 24 hr, route oral
Procedure, shortened: (§1)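 Male ICR mice were dosed orally in 1% DMSO/0.5% HPMC vehicle. Plasma (and brain, where stated) concentrations gave Tmax, Cmax, T1/2, AUC0-t and AUC0-inf.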

[2] = target: Protein polybromo-1 (Homo sapiens) (UniProt Q86U86); assay: Binding affinity to human partial length PB1 bromodomain 2 (S178 to E291 residues) expressed in Escherichia coli BL21 cells assessed as residual binding level at 1 uM measured after 1 hr by quantitative PCR based BROMOscan assay relative to control
Procedure, shortened: (§2)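 Bromodomain panel screen (32 bromodomains) run at 1 μM single concentration; primary binding reported as 'Percent Control', lower values meaning stronger interaction.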

[3] = Tmax in ICR mouse at 10 mg/kg, po administered via gavage measured after 0.25 to 24 hrs by UPLC/MS analysis; assay type: ADME, organism-based; conditions: in vivo
Procedure, shortened: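 Male ICR mice dosed orally (3, 10 or 100 mg/kg, per line) in 1% DMSO/0.5% HPMC vehicle; plasma drug levels measured.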

[4] = Half life in mouse liver microsomes at 1 uM preincubated for 5 mins followed by NADPH addition and measured after 5 to 30 mins by LC/MS/MS analysis; assay type: ADME, Microsome; conditions: microsomes, 1 µM
[5] = target: T1, Bromodomain-containing protein 4 (Homo sapiens, UniProt O60885); assay: Binding affinity to human partial length BRD4 bromodomain 2 long isoform (K333 to E460 residues) expressed in Escherichia coli BL21 cells assessed as residual binding level at 1 uM measured after 1 hr by quantitative PCR based BROMOscan assay relative to control
Procedure, shortened: (§3)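 A BROMOScan competition-binding panel of 32 bromodomains was run at a single 1 μM compound concentration. Results are primary-screen 'Percent Control', where lower values indicate stronger binding.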

[6] = target: Transcription initiation factor TFIID subunit 1-like (Homo sapiens) (UniProt Q8IZX4); assay: Binding affinity to human partial length TAF1L bromodomain 2 (Q1523 to D1654 residues) expressed in Escherichia coli BL21 cells assessed as residual binding level at 1 uM measured after 1 hr by quantitative PCR based BROMOscan assay relative to control; procedure, shortened: as §2
Transcription initiation factor TFIID subunit 1-like (Homo sapiens), sequence (Q8IZX4 whole entry, the tested form may be a part): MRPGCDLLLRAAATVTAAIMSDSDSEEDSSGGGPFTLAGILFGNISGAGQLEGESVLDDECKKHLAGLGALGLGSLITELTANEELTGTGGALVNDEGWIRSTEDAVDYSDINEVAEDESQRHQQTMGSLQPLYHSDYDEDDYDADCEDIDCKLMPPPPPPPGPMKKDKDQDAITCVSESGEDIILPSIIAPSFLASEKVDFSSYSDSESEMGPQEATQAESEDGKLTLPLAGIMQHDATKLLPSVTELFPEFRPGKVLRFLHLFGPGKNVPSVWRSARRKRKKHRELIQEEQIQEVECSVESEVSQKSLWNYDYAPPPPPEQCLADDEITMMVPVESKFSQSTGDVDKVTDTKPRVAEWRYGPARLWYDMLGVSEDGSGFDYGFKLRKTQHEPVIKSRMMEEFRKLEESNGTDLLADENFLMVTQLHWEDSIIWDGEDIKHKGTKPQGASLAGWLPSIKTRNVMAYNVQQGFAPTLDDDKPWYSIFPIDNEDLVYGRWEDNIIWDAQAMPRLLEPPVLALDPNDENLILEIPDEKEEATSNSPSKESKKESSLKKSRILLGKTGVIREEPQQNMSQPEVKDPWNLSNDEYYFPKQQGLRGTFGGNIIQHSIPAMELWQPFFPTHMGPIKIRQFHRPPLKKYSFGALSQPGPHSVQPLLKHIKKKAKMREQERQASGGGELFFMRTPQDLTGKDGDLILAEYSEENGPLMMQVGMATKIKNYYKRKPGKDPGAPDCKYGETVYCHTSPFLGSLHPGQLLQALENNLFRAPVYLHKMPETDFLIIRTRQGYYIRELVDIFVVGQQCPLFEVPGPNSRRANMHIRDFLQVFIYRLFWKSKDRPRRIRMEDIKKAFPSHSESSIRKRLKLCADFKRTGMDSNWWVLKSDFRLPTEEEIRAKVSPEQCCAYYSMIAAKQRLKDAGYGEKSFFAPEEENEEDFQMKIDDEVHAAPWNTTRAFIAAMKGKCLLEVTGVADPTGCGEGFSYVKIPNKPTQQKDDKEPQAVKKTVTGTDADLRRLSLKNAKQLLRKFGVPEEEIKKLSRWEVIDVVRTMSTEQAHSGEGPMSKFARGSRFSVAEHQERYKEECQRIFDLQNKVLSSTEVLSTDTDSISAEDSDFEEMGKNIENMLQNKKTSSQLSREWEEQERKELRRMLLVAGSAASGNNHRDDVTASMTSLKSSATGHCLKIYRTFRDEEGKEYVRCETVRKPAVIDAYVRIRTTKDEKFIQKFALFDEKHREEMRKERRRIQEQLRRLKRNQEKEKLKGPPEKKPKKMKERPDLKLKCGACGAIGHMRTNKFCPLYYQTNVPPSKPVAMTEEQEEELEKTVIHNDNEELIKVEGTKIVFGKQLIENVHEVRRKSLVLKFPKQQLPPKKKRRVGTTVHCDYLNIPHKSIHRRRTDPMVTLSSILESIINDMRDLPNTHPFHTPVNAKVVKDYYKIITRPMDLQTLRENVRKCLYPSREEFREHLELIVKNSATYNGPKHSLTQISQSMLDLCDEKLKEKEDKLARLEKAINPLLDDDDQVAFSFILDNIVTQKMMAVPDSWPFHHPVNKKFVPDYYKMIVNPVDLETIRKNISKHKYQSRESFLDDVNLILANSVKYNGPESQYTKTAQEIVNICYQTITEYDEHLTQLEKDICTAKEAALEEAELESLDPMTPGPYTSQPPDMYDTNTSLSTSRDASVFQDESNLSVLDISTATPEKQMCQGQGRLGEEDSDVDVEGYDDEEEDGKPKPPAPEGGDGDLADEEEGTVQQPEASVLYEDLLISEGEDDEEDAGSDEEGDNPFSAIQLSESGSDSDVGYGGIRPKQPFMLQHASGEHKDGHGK

[7] = target: Bromodomain adjacent to zinc finger domain protein 2A (Homo sapiens) (UniProt Q9UIF9); assay: Binding affinity to human partial length BAZ2A (M1792 to L1905 residues) expressed in Escherichia coli BL21 cells assessed as residual binding level at 1 uM measured after 1 hr by quantitative PCR based BROMOscan assay relative to control; procedure, shortened: as §3
[8] = target: Transcription intermediary factor 1-alpha (Homo sapiens) (UniProt O15164); assay: Binding affinity to human partial length TRIM24 (P790 to P977 residues) expressed in Escherichia coli BL21 cells assessed as residual binding level at 1 uM measured after 1 hr by quantitative PCR based BROMOscan assay relative to control; procedure, shortened: as §2
Transcription intermediary factor 1-alpha (Homo sapiens), sequence (O15164 whole entry, the tested form may be a part): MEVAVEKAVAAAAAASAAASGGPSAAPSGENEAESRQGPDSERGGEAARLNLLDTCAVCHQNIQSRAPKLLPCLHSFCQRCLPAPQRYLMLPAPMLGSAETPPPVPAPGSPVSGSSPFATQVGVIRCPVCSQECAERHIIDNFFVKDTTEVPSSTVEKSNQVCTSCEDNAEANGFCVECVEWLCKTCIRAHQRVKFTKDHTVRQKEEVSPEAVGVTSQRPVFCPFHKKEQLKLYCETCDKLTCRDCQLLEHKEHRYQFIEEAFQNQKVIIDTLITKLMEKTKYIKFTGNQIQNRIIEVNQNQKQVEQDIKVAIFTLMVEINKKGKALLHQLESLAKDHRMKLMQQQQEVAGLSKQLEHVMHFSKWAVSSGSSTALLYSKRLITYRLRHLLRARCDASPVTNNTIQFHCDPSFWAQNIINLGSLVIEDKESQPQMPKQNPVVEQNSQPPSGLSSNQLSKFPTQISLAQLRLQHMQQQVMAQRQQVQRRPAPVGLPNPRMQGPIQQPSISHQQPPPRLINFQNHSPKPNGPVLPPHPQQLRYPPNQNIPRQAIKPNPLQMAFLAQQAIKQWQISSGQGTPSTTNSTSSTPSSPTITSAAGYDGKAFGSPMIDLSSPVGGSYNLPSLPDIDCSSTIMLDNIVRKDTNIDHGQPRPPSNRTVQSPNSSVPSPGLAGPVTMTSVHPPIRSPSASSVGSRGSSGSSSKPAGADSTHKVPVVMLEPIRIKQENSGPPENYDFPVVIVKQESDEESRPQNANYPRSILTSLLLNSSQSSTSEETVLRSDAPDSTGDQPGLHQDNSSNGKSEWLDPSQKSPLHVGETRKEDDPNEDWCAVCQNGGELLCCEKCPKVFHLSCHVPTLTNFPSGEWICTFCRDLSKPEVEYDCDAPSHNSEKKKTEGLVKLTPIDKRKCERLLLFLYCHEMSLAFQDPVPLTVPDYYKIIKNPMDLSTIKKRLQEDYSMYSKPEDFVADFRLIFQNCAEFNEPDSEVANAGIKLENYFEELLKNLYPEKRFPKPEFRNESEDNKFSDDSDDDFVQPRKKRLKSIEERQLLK

[9] = target: E3 ubiquitin-protein ligase TRIM33 (Homo sapiens) (UniProt Q9UPN9); assay: Binding affinity to human partial length TRIM33 (D882 to A1087 residues) expressed in Escherichia coli BL21 cells assessed as residual binding level at 1 uM measured after 1 hr by quantitative PCR based BROMOscan assay relative to control; procedure, shortened: as §2
E3 ubiquitin-protein ligase TRIM33 (Homo sapiens), sequence (Q9UPN9 whole entry, the tested form may be a part): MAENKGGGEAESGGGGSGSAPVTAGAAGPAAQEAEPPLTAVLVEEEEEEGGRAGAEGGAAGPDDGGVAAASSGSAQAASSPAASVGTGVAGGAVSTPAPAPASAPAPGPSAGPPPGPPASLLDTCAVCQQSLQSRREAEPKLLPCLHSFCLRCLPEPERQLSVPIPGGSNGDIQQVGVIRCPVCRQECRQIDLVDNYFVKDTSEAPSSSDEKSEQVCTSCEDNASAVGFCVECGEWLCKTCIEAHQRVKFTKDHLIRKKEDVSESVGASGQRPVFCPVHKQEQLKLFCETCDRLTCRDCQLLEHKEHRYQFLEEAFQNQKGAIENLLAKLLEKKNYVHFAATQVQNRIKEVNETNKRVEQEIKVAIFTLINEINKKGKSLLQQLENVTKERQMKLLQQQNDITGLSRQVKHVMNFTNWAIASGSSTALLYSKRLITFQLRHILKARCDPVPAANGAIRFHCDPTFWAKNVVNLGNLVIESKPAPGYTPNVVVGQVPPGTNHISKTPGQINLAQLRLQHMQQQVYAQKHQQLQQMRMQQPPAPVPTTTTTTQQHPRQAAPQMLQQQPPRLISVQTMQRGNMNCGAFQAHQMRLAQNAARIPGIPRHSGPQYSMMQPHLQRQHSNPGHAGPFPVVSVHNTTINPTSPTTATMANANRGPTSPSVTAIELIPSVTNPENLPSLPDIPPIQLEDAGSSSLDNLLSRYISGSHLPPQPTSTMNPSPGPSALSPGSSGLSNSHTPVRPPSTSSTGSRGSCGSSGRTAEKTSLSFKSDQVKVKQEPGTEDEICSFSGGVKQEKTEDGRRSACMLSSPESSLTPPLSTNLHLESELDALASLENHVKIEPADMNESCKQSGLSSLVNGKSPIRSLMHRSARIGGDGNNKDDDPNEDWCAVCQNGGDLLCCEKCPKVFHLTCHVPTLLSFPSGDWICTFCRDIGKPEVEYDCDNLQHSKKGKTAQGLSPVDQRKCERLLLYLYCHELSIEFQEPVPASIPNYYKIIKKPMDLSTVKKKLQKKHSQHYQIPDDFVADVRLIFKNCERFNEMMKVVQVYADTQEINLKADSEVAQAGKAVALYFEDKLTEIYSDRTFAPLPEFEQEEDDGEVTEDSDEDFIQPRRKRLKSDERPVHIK

Peregrin (Homo sapiens) = Peregrin (Homo sapiens) (UniProt P55201); assay: Binding affinity to human partial length BRPF1 (E627 to G740 residues) expressed in Escherichia coli BL21 cells assessed as residual binding level at 1 uM measured after 1 hr by quantitative PCR based BROMOscan assay relative to control; procedure, shortened: as §3
[10] = target: Bromodomain-containing protein 2 (Homo sapiens) (UniProt P25440); assay: Inhibition of BRD2 bromodomain 1 (unknown origin)
Bromodomain-containing protein 2 (Homo sapiens), sequence (P25440 whole entry, looked up): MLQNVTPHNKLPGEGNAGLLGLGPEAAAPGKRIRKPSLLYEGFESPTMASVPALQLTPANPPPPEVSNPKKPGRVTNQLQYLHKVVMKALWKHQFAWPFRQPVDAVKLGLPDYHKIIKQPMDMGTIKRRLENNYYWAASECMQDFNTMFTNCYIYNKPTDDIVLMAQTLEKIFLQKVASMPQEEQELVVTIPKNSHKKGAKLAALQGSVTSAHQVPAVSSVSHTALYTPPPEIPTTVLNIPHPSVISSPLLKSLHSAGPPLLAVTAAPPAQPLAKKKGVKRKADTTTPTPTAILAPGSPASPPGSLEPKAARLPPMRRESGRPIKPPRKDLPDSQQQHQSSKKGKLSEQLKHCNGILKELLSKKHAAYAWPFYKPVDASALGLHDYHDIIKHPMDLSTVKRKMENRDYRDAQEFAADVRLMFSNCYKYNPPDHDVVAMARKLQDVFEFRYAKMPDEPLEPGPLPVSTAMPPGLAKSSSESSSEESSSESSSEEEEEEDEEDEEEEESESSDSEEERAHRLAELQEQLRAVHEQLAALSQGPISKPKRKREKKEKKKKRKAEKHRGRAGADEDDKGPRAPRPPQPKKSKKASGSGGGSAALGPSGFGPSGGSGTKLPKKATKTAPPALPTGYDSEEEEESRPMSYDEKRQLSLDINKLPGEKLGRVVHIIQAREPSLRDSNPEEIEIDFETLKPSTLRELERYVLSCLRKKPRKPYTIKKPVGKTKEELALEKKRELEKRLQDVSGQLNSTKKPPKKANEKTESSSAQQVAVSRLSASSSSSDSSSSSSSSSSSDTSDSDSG

[11] = target: T1, Bromodomain-containing protein 4; assay: Binding affinity to His6-tagged human BRD4 bromodomain 1 expressed in Escherichia coli BL21(DE3) )-codon plus-RIL cells by isothermal titration calorimetric method
Procedure, shortened: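 BRD4 BD1 was His6-tagged and expressed in E. coli BL21(DE3)-codon plus-RIL with IPTG induction overnight at 16 °C. It was purified on Ni-NTA with imidazole step elution and concentrated in HEPES pH 7.5/NaCl/DTT gel filtration buffer. Kd was measured by isothermal titration calorimetry.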

[12] = target: T1, Bromodomain-containing protein 4; assay: Inhibition of BRD4 bromodomain 2 (unknown origin)
[13] = target: Tyrosine-protein kinase ABL1 (Homo sapiens) (UniProt P00519); assay: Inhibition of Abl (unknown origin) at 10 uM using poly (Glu, Tyr) 4:1 as substrate after 60 mins by ELISA
MV4-11 [14] = assay: Antiproliferative activity against human MV4-11 cells after 72 hrs by CCK8 or SRB assay; assay type: functional, cell-based
Homo sapiens = species: Homo sapiens; assay: Antiproliferative activity against human TY82 cells after 72 hrs by CCK8 or SRB assay; assay type: functional, cell-based
Hep 3B2 = assay: Antiproliferative activity against human Hep3B cells after 72 hrs by CCK8 or SRB assay; assay type: functional, cell-based
AGS = assay: Antiproliferative activity against human AGS cells after 72 hrs by CCK8 or SRB assay; assay type: functional, cell-based
HuTu80 = assay: Antiproliferative activity against human HuTu 80 cells after 72 hrs by CCK8 or SRB assay; assay type: functional, cell-based
MV4-11 [15] = assay: Induction of apoptosis in human MV4-11 cells assessed as increase in cleaved caspase-3 level after 24 hrs by Western blot analysis; assay type: functional, cell-based
Procedure, shortened: (§4)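 MV4-11 cells exposed to compound at the indicated doses for 24 h; lysates probed by Western blotting for the target protein, with GAPDH as loading control.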

MV4-11 [16] = assay: Induction of apoptosis in human MV4-11 cells assessed as reduction in BIM level after 24 hrs by Western blot analysis; assay type: functional, cell-based; procedure, shortened: as §4
RKO = assay: Induction of cell cycle arrest in human RKO cells assessed as increase in accumulation at G1 phase at 100 nM after 24 hrs by propidium iodide staining based flow cytometric analysis; assay type: functional
[17] = Tmax in rat brain at 50 mg/kg, po; assay type: ADME, organism-based
Procedure, shortened: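 Rats dosed orally at 50 mg/kg in 1% DMSO/0.5% HPMC; drug measured in plasma and brain.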

[18] = Tmax in dog plasma at 3 mg/kg, po; assay type: ADME, organism-based, Canis lupus familiaris
Procedure, shortened: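 Oral dosing in 1% DMSO/0.5% HPMC vehicle (dog 3 mg/kg; rat 10 mg/kg); plasma drug levels measured.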

[19] = AUC (0 to t) in ICR mouse brain at 50 mg/kg, po administered via gavage measured after 0.25 to 24 hrs by UPLC/MS analysis; assay type: ADME, organism-based; parameters: time lower 0.25 hr, dose 50 mg/kg, time upper 24 hr, route oral; procedure, shortened: as §1
[20] = Half life in dog plasma at 3 mg/kg, po; assay type: ADME, organism-based, Canis lupus familiaris
[21] = Bioavailability in dog at 1 mg/kg, iv; assay type: ADME, organism-based, Canis lupus familiaris; conditions: in vivo
[22] = Toxicity in Balb/c nude mouse xenografted with human MV4-11 cells assessed as reduction in body weight at 10 to 50 mg/kg, administered once daily; assay type: organism-based; conditions: in vivo
[23] = Toxicity in Balb/c nude mouse xenografted with human MV4-11 cells assessed as effect on mouse survival at 10 to 50 mg/kg, administered once daily; assay type: organism-based; conditions: in vivo
[24] = Drug uptake in tumor of Balb/c nude mouse xenografted with human MV4-11 cells at 25 to 50 mg/kg, po measured after 8 hrs; assay type: ADME, organism-based, Neoplasm; conditions: in vivo
Procedure, shortened: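 MV4-11 xenografts in BALB/c nude mice given oral compound; drug concentrations in plasma and tumor tissue measured at 1 h and 8 h after dosing.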

SMILES: Cc1ccc(-n2nc(C(=O)N3C[C@@H](C)N[C@@H](C)C3)nc2-c2ccc3c(c2)N(C2CCCC2)[C@H](C)C(=O)N3C)cc1
- AUC(0-t) [1]: 16700 ng·h/mL
- Activity [2]: 70 to 100%
- Tmax [3]: 1.1 h
- t1/2 [4]: 3.22 h
- Activity [5]: < 5%
- Activity [6]: 20 to 50%
- Activity [7]: 70 to 100%
- Activity [8]: 50 to 70%
- Activity [9]: 70 to 100%
- Activity (Peregrin (Homo sapiens)): 70 to 100%
- inhibition activity call (active/inactive) [10]: Active
- Kd [11]: 15.2 nM
- inhibition [12]: Active
- inhibition [13]: Active
- Activity (MV4-11 [14]): Active
- Activity (Homo sapiens): Active
- Activity (Hep 3B2): Active
- Activity (AGS): Active
- Activity (HuTu80): Active
- Activity (MV4-11 [15]): Dose-dependent effect
- Activity (MV4-11 [16]): Dose-dependent effect
- Activity (RKO): Active
- Tmax [17]: 0.9 h
- Tmax [18]: 0.5 h
- AUC(0-t) [19]: 2320 ng·h/mL
- half-life [20]: 6.6 h
- bioavailability [21]: 34.3%
- Activity [22]: Non-Toxic
- Activity [23]: Non-Toxic
- Drug uptake [24]: Active
